Most compounds without a hit are left out; they make up all but 4.6% or so of the library.
TAAR1 ag – agonists of human TAAR1; CHO RD-HGA16 TAAR1, Fluo-8 calcium fluorescence; vehicle wells 0%, saturating PEA agonist 100%; activation, % at 3 µM; hit rate 0.99% among 360,000; AID 624467;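 active = activation above the mean activation of all test compounds in the run plus 3 SD, cut at about 38% in these data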
Target sequence (Q96RJ0 whole entry, looked up): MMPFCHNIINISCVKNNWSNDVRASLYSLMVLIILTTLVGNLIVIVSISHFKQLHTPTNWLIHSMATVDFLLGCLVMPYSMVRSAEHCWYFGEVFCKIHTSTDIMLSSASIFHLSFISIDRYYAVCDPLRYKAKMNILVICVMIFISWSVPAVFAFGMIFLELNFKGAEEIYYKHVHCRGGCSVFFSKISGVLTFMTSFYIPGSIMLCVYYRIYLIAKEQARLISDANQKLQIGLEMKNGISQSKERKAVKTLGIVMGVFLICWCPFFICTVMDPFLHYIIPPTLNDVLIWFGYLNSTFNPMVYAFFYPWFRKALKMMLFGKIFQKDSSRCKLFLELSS
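Repeats: no replicates (n 1) | Material: CHO-derived RD-HGA16 cells with stable Gα16 and human TAAR1 | Technique: Kinetic Fluo-8 calcium fluorescence | Schedule: 17-24 h seeding, 75 min 37 °C dye, 30 min RT | Evaluation: % activation from peak over basal fluorescence ratio, DMSO-to-PEA scaled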
OX1R antag-1 – blocks the human orexin 1 receptor. O43613. inhibition, % at 5 µM. hit rate 0.43% among 330,000. CHO/OX1R cells, Fluo-8 calcium fluorescence, orexin A;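 active = inhibition above its plate's threshold, mean inhibition of all tested compounds on the plate plus 3 SD, cut at about 37% in these data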;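 note: 0% = orexin A challenge wells and 100% = SB-334867-A antagonist wells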
TAAR1 antag – human TAAR1 antagonism; CHO RD-HGA16 TAAR1, Fluo-8 calcium fluorescence, antagonist; inhibition, % at 3 µM; hit rate 1.5% among 360,000;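 active = inhibition above a per-plate cutoff, the mean inhibition of test compounds on that plate plus 3 SD, cut at about 49% in these data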;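 note: 0% = DMSO plus EC80 beta-PEA response and 100% = DMSO alone without agonist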
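Test system: CHO RD-HGA16 cells bearing hTAAR1 | Reagent: β-PEA, EC80 | Compound dosing: 3 µM, single point | Schedule: Dye loading 75 min at 37 °C, then 30 min room temperature | Signal: Calcium fluorescence with Fluo-8 | Evaluation: Percent inhibition of PEA-evoked calcium signal, max/basal emission ratio | Control set: DMSO-only wells and EC80 β-PEA-stimulated wells | Repeats: Singlicate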
OX1R antag-2 – OX1R (human) antagonism. O43613. OX1R-expressing cells, FRET antagonist read-out. inhibition, % at 6.6 µM. hit rate 1.8% among 330,000. AID 485270; in the data active = inhibition mostly above about 38%, no sharp cut-off; inactive = mostly below about 40%;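 note: 0% = agonist challenge alone and 100% = reference antagonist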
CHO parental Ca – counter-screen for OX1R antagonists: effect in parental CHO cells | hit rate 0.63% among 330,000 | inhibition, % at 5.6 µM | AID 463079 | parental CHO-K1, ATP-induced calcium, Fluo-8 fluorescence;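 active = inhibition above that plate's mean sample inhibition plus 3 SD, cut at about 26% in these data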;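 note: 0% = ATP-challenged DMSO wells and 100% = DMSO wells without ATP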
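Test system: parental CHO cells; detection: calcium-sensitive Fluo-8 fluorescence; evaluation: percent inhibition of calcium signal; also added: ATP as calcium-mobilizing challenge; repeats: one well per compound; control set: ATP-challenged DMSO wells low, unchallenged DMSO wells high; compound: single nominal dose of 5.6 µM per compound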
GPR7 antag – blocks human GPR7 receptor signaling. hit rate 1.1% among 290,000. GPR7-expressing cells, fluorescence antagonist assay. inhibition, % at 4.4 µM; in the data active = inhibition above about 16%, passing the limit was not always enough;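 note: cells stimulated with the agonist NPW; 0% = agonist with vehicle and 100% = vehicle without agonist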
Target sequence (P48145 whole entry, looked up): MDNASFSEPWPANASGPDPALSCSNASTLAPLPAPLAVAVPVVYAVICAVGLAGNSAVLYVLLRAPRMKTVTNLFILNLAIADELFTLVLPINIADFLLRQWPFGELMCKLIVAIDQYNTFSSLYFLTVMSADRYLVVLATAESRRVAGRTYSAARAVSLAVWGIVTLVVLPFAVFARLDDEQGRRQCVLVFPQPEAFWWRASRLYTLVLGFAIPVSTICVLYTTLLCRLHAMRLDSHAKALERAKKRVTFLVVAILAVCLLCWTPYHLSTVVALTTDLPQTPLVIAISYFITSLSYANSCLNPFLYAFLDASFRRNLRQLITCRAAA
The depositor's hits bear a star; . = no result shown.

SMILES	TAAR1 ag	OX1R antag-1	TAAR1 antag	OX1R antag-2	CHO parental Ca	GPR7 antag
CCCCc1c(-c2cccc(Br)c2)ncn1CCc1ccccc1OC	43*	.	43	.	.	.
COc1ccc(Nc2nnc(SCC(=O)c3cc(C)n(CC4CCCO4)c3C)s2)cc1 (centres undefined)	6	-27	24	33	-14	-3
O=C(NCc1cccs1)c1ccc(CS(=O)Cc2cccc(Cl)c2)o1 (centres undefined)	1	-27	-4	14	-21	-14
CCOC1=CC(=O)N(Cc2ccccc2)C1	0	-10	-12	2	-10	.
CN(/N=C\c1ccc(O)c(O)c1)c1nc(-c2ccccc2)cc(-c2ccccc2)n1	3	-4	41	11	28*	-9
O=C1c2cccnc2-c2ncccc21	1	-9	1	54*	-2	-12
O=S(=O)(c1cccc2nsnc12)N1CCNCC1	-5	-13	6	55*	3	-3
COc1ccc(NC(=O)c2ccc3ccccc3c2)cc1	16	-3	3	11	42*	14
CC(=O)N1CC(=O)N=C1SCC(=O)Nc1nc(C)c(-c2ccccc2)s1	0	-2	-11	24	-19	-2
O=C(Nc1cccc(-c2nc3cccnc3s2)c1)c1ccco1	11	6	34	64*	-15	-18
COc1ccccc1CNC(=O)C(NS(=O)(=O)c1cccc2nsnc12)C(C)C (centres undefined)	-1	-9	-22	76*	-18	-7
NS(=O)(=O)c1ccc(Nc2ncccc2[N+](=O)[O-])cc1	4	1	12	58*	4	-1
CCNC(=O)O/N=C1\CCCCC1c1ccc([N+](=O)[O-])cc1[N+](=O)[O-] (centres undefined)	2	-16	-6	46*	-3	0
O=C(N/N=C/c1c(O)ccc2ccccc12)c1cccc(C(F)(F)F)c1	58*	56*	62*	36	7	-12
Cc1cc(CNC(=O)C(C)n2cc([N+](=O)[O-])cn2)c2ccccc2n1 (centres undefined)	1	13	-4	69*	-27	0
O=C(O)CNC(=O)c1ccc(Sc2ccccc2)c([N+](=O)[O-])c1	0	-5	-5	64*	0	0
COc1cccc(-c2cc(C(=O)Nc3ccc(N(C)C(C)=O)cc3)c3cc(Br)ccc3n2)c1	8	-16	60*	13	-12	.
NC(c1ccccc1)c1csc(Nc2ccc(S(N)(=O)=O)cc2)n1 (centres undefined)	0	.	-8	.	.	.
CSc1ccc(S(=O)(=O)NCC(=O)OCC(=O)N2CCCC2=O)cc1[N+](=O)[O-]	2	-4	7	56*	0	.
Cc1cc(=O)n2[nH]c(-c3ccccc3)cc2n1	3	-25	-18	30	-6	5
CCCN(CCC)CC(O)Cn1c2ccccc2c2ccccc21 (centres undefined)	4	-28	-12	24	-8	13
CC(=O)c1c(C)[nH]c(C(=O)COC(=O)C2(C)CC2(Cl)Cl)c1C (centres undefined)	17	16	56*	6	-6	.
O=[N+]([O-])c1ccc(C2=CSC3=NCCN23)cc1	0	0	-13	47*	6	.
CC1CCCN(C(=O)c2ccc(OC3CCN(CCc4ccccc4)CC3)cc2)C1 (centres undefined)	7	-16	-20	20	-18	-6
CCCCOc1ccc(C(=O)NCC(=O)NCC2CCCO2)cc1 (centres undefined)	0	-14	-8	28	-5	-6
SMILES	TAAR1 ag	OX1R antag-1	TAAR1 antag	OX1R antag-2	CHO parental Ca	GPR7 antag
C[C@@H]1NC(=O)c2cc([N+](=O)[O-])cc(I)c2OCC[C@@H](C(=O)NC(CC(=O)O)C(N)=O)NC(=O)[C@H](CC(N)=O)NC1=O (some centres undefined)	.	41	.	31	51*	3
COc1ccc(/C=N/NS(=O)(=O)c2ccccc2)cc1OS(=O)(=O)c1ccccc1	10	2	1	10	-6	-2
O=C(Cc1cccc2ccccc12)Nc1ccc(N2CCOCC2)cc1	39*	-7	12	26	5	-4
CCCCNC(=O)c1ccc2c(c1)S(=O)(=O)c1ccccc1C2=O	12	.	-12	.	.	-8
Nc1ncnc2c1C(c1ccccc1)c1c(ccc3ccccc13)O2 (centres undefined)	18	11	48	9	9	.
O=C(NCc1ccc(F)cc1)c1cc(C2CCCN(C(=O)c3ccc4c(c3)CCO4)C2)on1 (centres undefined)	0	.	-12	.	.	.
O=C(Nc1ccccc1Sc1ccccc1)C1CCCO1 (centres undefined)	5	-11	-12	0	-10	-3
COc1ccc(N(CC(=O)Nc2ccc(S(=O)(=O)N3CCOCC3)cc2)S(=O)(=O)c2ccc(F)cc2)cc1	20	-8	51*	0	-9	-9
Cc1ccc(-c2noc(CN(C(=O)c3ccc4c(c3)OCO4)C(C)C)n2)cc1	-1	-20	-5	16	-17	15
CN1C(=O)/C(=C/c2ccccc2OCc2ccccc2F)NC1=S	11	15	42	25	-3	5
COc1cc(OC)cc(C(=O)Nc2nc(CC(=O)NCCc3ccccc3)cs2)c1	5	-19	33	28	-40	.
Cc1cc(O)ccc1-c1cc(C(=O)NCc2ccc(F)cc2)[nH]n1	49*	.	32	.	.	.
O=C(COC(=O)c1cc(=O)[nH]c2ccccc12)c1ccc(Br)cc1	-3	-15	-29	-1	-15	-10
CN1CCN(c2ccccc2NC(=O)c2ccc([N+](=O)[O-])o2)CC1	.	-23	.	71*	-18	16
Cc1c(C2(O)CCCCC2)[nH]c2cc(C(F)(F)F)ccc12	16	91*	25	71*	65*	.
C[C@@H]1CN([C@@H](C)CO)C(=O)c2cc(-c3ccccc3F)cnc2O[C@H]1CN(C)Cc1cccc(F)c1	0	.	-21	.	.	.
Cc1ccc(C(=O)COc2ccccc2N2C(=O)c3ccccc3C2=O)cc1	1	-18	-8	11	-7	-5
CC(=O)c1c(C)[nH]c(C(=O)COC(=O)c2cc(C)oc2C)c1C	8	18	16	15	-5	.
